These results are taken from ChEMBL document CHEMBL1152580, “Toward establishing structure-activity relationships for oxygenated coumarins as differentiation inducers of promonocytic leukemic cells” (Bioorg Med Chem, 2009).

Active and inactive are the calls of the source. No cut-off for these calls is given here.

Assay [1] has as its system U-937. The assay can be described thus: Growth inhibition of human U937 cells assessed as [3H]5-methyl thymidine incorporation after 48 hrs by liquid scintillation counting. The format is functional, cell-based. The method, boiled down:
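Exponentially growing U-937 cells (10⁴ per well in RPMI 1640) exposed to coumarins up to 2.0 mM or 0.0001% (v/v) DMSO for 48 h. 0.5 µCi [³H]5-methyl thymidine added 12 h before the end. Cells harvested, incorporation read by liquid scintillation counting as % of DMSO control. IC50 from sigmoidal dose-response fit; quadruplicate, at least four independent experiments.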
(Incorporation of labelled thymidine or its analogues reports DNA synthesis.)

For assay [2], the system named is U-937. The assay can be described thus: Cytotoxicity against human U937 cells after 48 hrs by trypan blue assay. The format is functional. Particulars: U-937, 48 h. In short, it runs like this: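 U-937 cells in exponential growth seeded at 10⁵ cells/mL RPMI 1640, exposed to coumarin 0.15 µM to 2.0 mM or 0.0001% (v/v) DMSO vehicle for 48 h at 5% CO₂. Viable cells counted by trypan blue exclusion (0.4%, 5 min) in a hemocytometer. CC50 from sigmoidal dose-response fit; quadruplicate, at least four independent experiments.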

The test system of assay [3] is U-937. The assay can be described thus: Induction of human U937 cell differentiation assessed as burst oxidative capacity at 25 uM after 72 hrs by NBT reduction assay relative to control. The format is functional, cell-based. In short, it runs like this: (§1)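 NBT reduction: U-937 cells (2 × 10⁵/mL) treated 72 h with 25 or 50 µM compound, 1 µM ATRA (positive control) or 0.0001% (v/v) DMSO. Washed, then incubated in RPMI containing 1 mg/mL NBT and 1 µg/mL PMA for 30 min at 37 °C. Formazan dissolved in DMSO, A570 read relative to DMSO control (=1); n = 3.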

For assay [4], the system named is U-937. The assay can be described thus: Growth inhibition of human U937 cells assessed as cell proliferation after 72 hrs. It is filed as functional, cell-based. Conditions: TDE = time-dependent effect. In short, it runs like this:
(§2)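 U-937 cells seeded at 10⁵ cells/mL and treated with 25 or 50 µM compound, 400 µM dbcAMP (positive control) or 0.0001% (v/v) DMSO for up to 72 h (sampled at 24, 48, 72 h). Cell number counted on a Coulter Z-1, with density kept ≤1 × 10⁶ cells/mL. Expressed as % of DMSO control; n = 3.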

In assay [5] the test system is U-937. The assay can be described thus: Induction of human U937 cell differentiation assessed as expression of CD88 receptor at 50 uM after 2 days. It is filed as functional, cell-based. In short, it runs like this: (§3)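 CD88 read-out as C5a-evoked Ca²⁺ release: U-937 cells (1 × 10⁶/mL) treated 48 h with 5, 25 or 50 µM compound, 400 µM dbcAMP or 0.0001% DMSO. Loaded with 2 µM Fura 2-AM in BSS pH 7.5, 30 min, 37 °C, then 2 × 10⁶ cells/mL. F340/F380 (emission 505 nm) recorded for 8 min at 37 °C with rhC5a or ATP injection. Calibrated with Triton X-100/EGTA; ≥3 experiments.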

The subject of assay [6] is U-937. The assay can be described thus: Growth inhibition of human U937 cells assessed as proliferation at 50 uM after 72 hrs. The format is functional. Conditions: U-937, 72 h, read-out: Activity. The method, boiled down: as §2
The subject of assay [7] is U-937. The assay can be described thus: Induction of human U937 cell differentiation assessed as increase in rhC5a-stimulated intracellular calcium at 50 uM after 2 days. The format is functional, cell-based. The method, boiled down: as §3
A general note: Calcium flux is commonly read through the fluorescence of an indicator in the cells.

Assay [8] deals with U-937. The assay can be described thus: Induction of human U937 cell differentiation assessed as expression of CD88 receptor at 5 uM after 2 days. It is filed as functional, cell-based. In short, it runs like this: as §3
In assay [9] the test system is U-937. The assay can be described thus: Induction of human U937 cell differentiation assessed as expression of CD11b levels at 50 uM after 72 hrs relative to control. The format is functional, cell-based. The method, boiled down: (§4)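 U-937 cells (2 × 10⁵/mL) treated 72 h with 25 or 50 µM compound, 400 µM dbcAMP (positive control) or 0.0001% (v/v) DMSO. Washed in PBS, stained with saturating PE anti-CD11b or isotype control, 4 °C, 30 min. Analysed by flow cytometry, ≥5000 events; CD11b relative to DMSO control (=1); n = 3.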

For assay [10], the system named is U-937. The assay can be described thus: Induction of human U937 cell differentiation assessed as expression of CD11b levels at 25 uM after 72 hrs relative to control. It is filed as functional, cell-based. The method, boiled down: as §4
Assay [11] relates to U-937. The assay can be described thus: Induction of human U937 cell differentiation assessed as expression of CD88 receptor at 25 uM after 2 days. It is filed as functional, cell-based. In short, it runs like this: as §3
Assay [12] deals with U-937. The assay can be described thus: Induction of human U937 cell differentiation assessed as increase in rhC5a-stimulated intracellular calcium at 25 uM after 2 days. The format is functional, cell-based. In short, it runs like this: as §3
The subject of assay [13] is U-937. The assay can be described thus: Induction of human U937 cell differentiation assessed as burst oxidative capacity at 50 uM after 72 hrs by NBT reduction assay relative to control. It is filed as functional, cell-based. The method, boiled down:
as §1

For `COc1cc(OC)c2ccc(=O)oc2c1OCC=C(C)C` [ARTANIN], the IC50 with U-937 [1] came out at 177 µM. The same molecule yielded a CC50 in the assay on U-937 [2] of 535 µM.
The like results for `COc1c2c(c(OC)c3oc(=O)ccc13)OCO2` were, in that order, > 400 µM and > 2000 µM.
With `O=c1ccc2c(F)c3c(cc2o1)OCO3`, the half-maximal inhibitory concentration (IC50) with U-937 [1] is > 400 µM. Besides, in the assay on U-937 [2], the 50% cytotoxic concentration (CC50) was > 2000 µM.
In the same order, the values of `CC(C)=CCOc1c2c(cc3oc(=O)ccc13)OCO2` are 3.5 µM and 266 µM.
The like results for `CC(C)=CCOc1cc2oc(=O)ccc2cc1O` [PRENYLETIN] were, in that order, > 400 µM and 820 µM.
Turning to `COc1c2c(cc3ccc(=O)oc13)OCO2`, the IC50 in the assay on U-937 [1] is > 400 µM. Further, the CC50 in the assay with U-937 [2] was > 2000 µM.
In the same order, the values of `CC1(C)OC1COc1c2c(cc3oc(=O)ccc13)OCO2` (configuration not stated) are > 400 µM and 899 µM.
As for `O=c1ccc2cc3c(cc2o1)OCO3` [AYAPIN], the IC50 with U-937 [1] is > 400 µM. Further, the cytotoxic concentration (CC50) in the assay on U-937 [2] was > 2000 µM.
The like results for `O=c1ccc2c(Br)c3c(cc2o1)OCO3` were, in that order, > 400 µM and > 2000 µM.
Regarding `COc1cc2ccc(=O)oc2cc1OCC=C(C)C` [PRENYLETIN 6-METHYL ETHER], the IC50 with U-937 [1] is > 400 µM. Further, half-maximal cytotoxicity with U-937 [2] (CC50) was put at 799 µM.
The like results for `COc1cc(OC)c2ccc(=O)oc2c1OC` were, in that order, > 400 µM and > 2000 µM.
In the same order, the values of `COc1cc(OC)c2ccc(=O)oc2c1O` [LEPTODACTYLONE] are > 400 µM and > 2000 µM.
The like results for `O=c1ccc2ccc3c(c2o1)OCO3` were, in that order, > 400 µM and > 2000 µM.
For the molecule `COc1cc2oc(=O)ccc2c(OC)c1O` [FRAXINOL], the IC50 with U-937 [1] is > 400 µM. For the same molecule, the CC50 in the assay with U-937 [2] is > 2000 µM.
As for `CC(C)(O)C(O)COc1c2c(cc3oc(=O)ccc13)OCO2` (configuration not stated), the outcome in the assay with U-937 [3], in the assay with U-937 [5] and in the assay on U-937 [7] was Active. Also, the “growth inhibition (GI)” value in the assay on U-937 [4] was “tde”. Further, the IC50 with U-937 [1] turned out to be 192 µM. In the assay on U-937 [2], this molecule returned a CC50 of 420 µM. Moreover, the growth at 50 µM in the assay with U-937 [6] is 38%. Further, the result with U-937 [8] and in the assay on U-937 [9] was inactive.
On to `O=c1ccc2c(O)c3c(cc2o1)OCO3`, for which the IC50 with U-937 [1] worked out at 255 µM. Further, in the assay with U-937 [2], the CC50 was > 2000 µM.
The like results for `CC(C)(Cl)C(O)COc1c2c(cc3oc(=O)ccc13)OCO2` (configuration not stated) were, in that order, 227 µM and 567 µM.
In the same order, the values of `O=c1ccc2ccccc2o1` [COUMARIN] are > 400 µM and > 2000 µM.
The like results for `C=C(C)C(O)COc1cc2oc(=O)ccc2cc1OC` (configuration not stated) were, in that order, > 400 µM and 704 µM.
For the molecule `COc1cc2oc(=O)ccc2c(OC)c1OC` [5,6,7-TRIMETHOXYCOUMARIN], the 50% inhibitory concentration (IC50) with U-937 [1] was determined as 182 µM. Further, the half-maximal cytotoxic concentration (CC50) in the assay with U-937 [2] was 790 µM.
The like results for `COc1c2c(cc3oc(=O)ccc13)OCO2` were, in that order, 2.2 µM and 252 µM.
For the molecule `COC(C)(C)C(O)COc1c2c(cc3oc(=O)ccc13)OCO2` (configuration not stated), the result in the assay on U-937 [3], with U-937 [5], in the assay on U-937 [7], with U-937 [12] and in the assay with U-937 [13] was Active. For the same molecule, in the assay with U-937 [4], the “growth inhibition (GI)” value is “tde”. The result in the assay with U-937 [10], with U-937 [8] and with U-937 [9] was inactive. Moreover, the IC50 in the assay on U-937 [1] is 25.3 µM. Also, it took 365 µM to reach half-maximal cytotoxicity with U-937 [2] (CC50). Further, in the assay with U-937 [11], the Activity entry was “Agonist”. The growth at 50 µM with U-937 [6] came out at 62.5%.

A word on the IC50: it is the concentration needed to halve the response being measured. One may read the CC50 as the concentration that lowers cell viability or growth by half. Higher therefore signals lower toxicity to the cells.
